Experimental data from different studies.
Lines come from different studies, so protocols differ.
CYP3A7: Cytochrome P450 3A7 (CYP3A7, Homo sapiens, UniProt P24462)

The IC50 of C=C(C)[C@@]12O[C@@]3(/C=C/C=C/CCCCC)O[C@@H]1[C@@H]1[C@@H]4O[C@]4(CO)[C@@H](O)[C@]4(O)C(=O)C(C)=C[C@H]4[C@@]1(O3)[C@H](C)[C@H]2OC(=O)/C=C/c1ccc(O)c(OC)c1 is reported as over 0.034 µM (MT4; cell growth or viability, ATP luminescence; 96 h).
CC[C@H](C)[C@H]1C(=O)N2CCC[C@H]2C(=O)O[C@H](C(C)(C)C)C[C@@H](C)C[C@H](O)C(C)(C)C2=N[C@@H](CCC(=O)N[C@@H](Cc3ccc(OC)cc3)C(=O)N(C)[C@@H](C)C(=O)N1C)CS2 has a compound remaining of 100% (metabolic stability; female CD-1 mouse, liver microsomes; 1 µM, 0 h, pH 7.4).
O=C(O)C(F)(F)C(F)(F)C(F)(F)C(F)(F)C(F)(F)C(F)(F)C(F)(F)F has an inhibition of 16.3% (CYP3A7; enzyme activity, inhibitor; 10 µM, pH 7.4).
For Cc1ncc2n1-c1ccc(Cl)cc1C(c1ccccc1F)=NC2, the compound remaining was 0.3% (metabolic stability; CD-1 mouse, hepatocytes; 1 µM, 4 h).
For CCCCCCCCCC(=O)O[C@@]12[C@H](OC(=O)c3ccccc3)[C@@H](C)[C@]3(O)[C@@H]4C=C(C)C(=O)[C@@]4(O)[C@H](O)C(CO)=C[C@H]3[C@@H]1C2(C)C, the CC50 was over 7 µM (MT4; cell growth or viability, ATP luminescence).
COC(=O)N[C@H](C(=O)NN(CC[C@]1(Cc2ccccc2)C(=O)N([C@H]2c3ccccc3C[C@H]2O)C[C@@H]1O)Cc1ccc(Br)cc1)C(C)(C)C gave a CC50 of over 50 µM (MT4; cell growth or viability, XTT; 5 days).
With C=C(C)[C@]12C[C@@H](COC(=O)c3ccccc3)[C@@]34OC5(O[C@@H]1[C@@H]3[C@@H]1O[C@]1(CO)[C@@H](O)[C@@]1(O)[C@H]4[C@H]([C@H](C)[C@@H]1OC(=O)c1ccccc1)[C@H](C)CCCCCC[C@H]5O)O2 the CC50 was over 7 µM (MT4; cell growth or viability, ATP luminescence).
C=C(C)[C@@]12O[C@@]3(/C=C/C=C/C=C/CCC)O[C@@H]1[C@@H]1[C@@H]4O[C@]4(CO)[C@@H](O)[C@]4(O)C(=O)C(C)=C[C@H]4[C@@]1(O3)[C@H](C)[C@H]2OC(=O)c1ccccc1 gave an IC50 of over 0.034 µM (MT4; cell growth or viability, ATP luminescence; 96 h).
For O=C(c1ccc(F)cc1F)N1CCC(NCCSC(c2ccc(F)cc2)c2ccc(F)cc2)CC1, the compound remaining was about 30% (metabolic stability; mouse, liver microsomes; 10 µM, 1 h, pH 7.4).
N=c1c2c(-c3ccccc3)c(-c3ccccc3)n(Cc3ccccc3)c2ncn1[C@H]1CC[C@H](O)CC1 has a compound remaining of 44% (metabolic stability; Sprague-Dawley rat, hepatocytes; 1 µM, 4 h).
The compound remaining of CC[C@H](C)[C@H]1C(=O)N2CCC[C@H]2C(=O)O[C@H](C(C)(C)C)C[C@@H](C)C[C@H](O)[C@H](C)C2=N[C@H](CCC(=O)N[C@@H](Cc3ccc(OC)cc3)C(=O)N(C)[C@@H](C)C(=O)N1C)CS2 is reported as 100% (metabolic stability; female CD-1 mouse, liver microsomes; 1 µM, 0 h, pH 7.4).
For C=C(C)[C@@]1(O)[C@H](OC(=O)/C=C/C=C/CCCCC)[C@@H]2[C@@H]3O[C@]3(CO)[C@@H](O)[C@]3(O)C(=O)C(C)=C[C@H]3[C@@]2(O)[C@H](C)[C@H]1OC(=O)/C=C/c1ccccc1, the IC50 was over 0.034 µM (MT4; cell growth or viability, ATP luminescence; 96 h).
The compound remaining of Cc1ncc2n1-c1ccc(Cl)cc1C(c1ccccc1F)=NC2 is reported as under 7% (metabolic stability; male CD-1 mouse, liver microsomes; 1 µM, 30 min).
The IC50 of C=C(C)[C@]1(O)C[C@@H](C)[C@@]2(O)[C@@H]([C@H]3O[C@@]4([C@H](O)[C@]3(O)COC(=O)c3ccccc3)[C@@H](OC(=O)/C=C/C=C/C=C/CCC)[C@@H](C)C[C@@H]24)[C@H]1O is reported as over 0.034 µM (MT4; cell growth or viability, ATP luminescence; 96 h).
The IC50 of O=S(=O)(O)C(F)(F)C(F)(F)C(F)(F)C(F)(F)C(F)(F)C(F)(F)C(F)(F)C(F)(F)F is reported as 16.8 µM (CYP3A7; enzyme activity, inhibitor, mass spectrometry).
The CC50 of COC(=O)N[C@H](C(=O)NN(CC[C@@]1(Cc2ccccc2)C(=O)N([C@H]2c3ccccc3C[C@H]2O)C[C@@H]1O)Cc1ccc(-c2ccncc2)cc1)C(C)(C)C is reported as over 50 µM (MT4; cell growth or viability, XTT; 5 days).
The IC50 of C=C(C)[C@@]1(O)[C@H](OC(=O)/C=C/C=C/C=C/CCC)[C@@H]2[C@@H]3O[C@]3(CO)[C@@H](O)[C@]3(O)C(=O)C(C)=C[C@H]3[C@@]2(O)[C@H](C)[C@H]1OC(=O)/C=C/c1ccc(O)c(OC)c1 is reported as over 0.034 µM (MT4; cell growth or viability, ATP luminescence; 96 h).
For CCCCCC/C=C/CC(=O)O[C@@]12[C@H](OC(=O)c3ccccc3)[C@@H](C)[C@@]3(O)[C@@H](C=C(CO)C[C@]4(O)C(=O)C(C)=C[C@@H]34)[C@@H]1C2(C)C, the CC50 was over 7 µM (MT4; cell growth or viability, ATP luminescence).
The IC50 of C=C(C)[C@@]12O[C@@]3(/C=C/C=C/CCCCC)O[C@@H]1[C@@H]1[C@@H]4O[C@]4(CO)[C@@H](O)[C@]4(O)C(=O)C(C)=C[C@H]4[C@@]1(O3)[C@H](C)[C@H]2OC(=O)c1ccccc1 is reported as over 0.034 µM (MT4; cell growth or viability, ATP luminescence; 96 h).
With O=S(=O)(O)C(F)(F)C(F)(F)C(F)(F)C(F)(F)C(F)(F)C(F)(F)F the inhibition was 29.1% (CYP3A7; enzyme activity, inhibitor; 10 µM, pH 7.4).
